Active and inactive are the calls of the source. The rule behind the calls is not given here.
Columns and labels:
Rattus norvegicus = assay: Central dopaminergic activity in rat assessed as dopaminergic stimulant activity at 30 mg/kg, ip; type: ADME, organism-based; set-up: dose 30 mg/kg, route intraperitoneal; details: in vivo
Procedure, shortened: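 Rats carrying 6-hydroxydopamine lesions of the nigrostriatal pathway (Ungerstedt), dosed 30 mg/kg ip. Rotation was scored: ipsilateral turning indicates release of endogenous dopamine, contralateral turning indicates direct dopamine-receptor stimulation.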

Mus musculus [1] = assay: Toxicity in mouse at 30 mg/kg, ip; type: organism-based; set-up: dose 30 mg/kg, route intraperitoneal; details: in vivo
Mus musculus [2] = assay: Induction of mydriasis in mouse assessed as papillary diameter at 30 mg/kg, ip by binocular microscopic analysis; type: functional, organism-based; set-up: dose 30 mg/kg
Procedure, shortened: (§1)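 Mouse pupil diameter was read through a binocular microscope fitted with an ocular micrometer (Pulewka method), after dosing within the mouse behaviour screen.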

Mus musculus [3] = assay: Induction of mydriasis in mouse assessed as […] at 100 mg/kg, ip by binocular microscopic analysis; type: functional, organism-based; set-up: dose 100 mg/kg; procedure, shortened: as §1
Mus musculus [4] = assay: Sympathomimetic activity in mouse assessed as signs of exophthalmia at 100 mg/kg, ip; type: ADME, organism-based; set-up: dose 100 mg/kg, route intraperitoneal; details: in vivo
Procedure, shortened: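 Irwin-type mouse behavioural screen with intraperitoneal doses of 10, 30, 100 and 300 mg/kg, compound given as the hydrochloride salt. Animals were scored by observation for overt signs, including exophthalmia as an indicator of sympathomimetic activity and mydriasis. Pupil diameter was measured under a binocular microscope with an ocular micrometer.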

Mus musculus [5] = assay: Toxicity in mouse at 100 mg/kg, ip; type: organism-based; set-up: dose 100 mg/kg, route intraperitoneal; details: in vivo
Felis catus [6] = assay: Anticholinergic activity in cat assessed as effect on acetylcholine-induced normal heart rate and blood pressure changes at 1 to 10 mg/kg, iv; type: ADME, organism-based; set-up: dose 1-10 mg/kg, route intravenous; details: in vivo
Procedure, shortened: (§2)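 Pentobarbital-anaesthetised cat monitored for blood pressure and heart rate. Hydrochloride salt given as cumulative iv doses of 1, 3 and 10 mg/kg, each tested against a standard acetylcholine challenge of 1 μg/kg, noting any change in the normal heart-rate and pressure responses.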

Felis catus [7] = assay: Sympathomimetic activity in iv dosed cat assessed as increase of heart rate and blood pressure; type: ADME, organism-based; details: in vivo; procedure, shortened: as §2
Mus musculus [8] = assay: Sympathomimetic activity in mouse assessed as signs of exophthalmia and piloerection at 10 to 300 mg/kg, ip; type: ADME, organism-based; set-up: dose 10-300 mg/kg, route intraperitoneal; details: in vivo
Mus musculus [9] = assay: Induction of mydriasis in mouse assessed as papillary diameter at 25 mg/kg, sc by binocular microscopic analysis; type: functional, organism-based; set-up: dose 25 mg/kg; procedure, shortened: as §1

| Structure (SMILES) | Activity (Rattus norvegicus) | Activity (Mus musculus [1]) | Activity (Mus musculus [2]) | Activity (Mus musculus [3]) | Activity (Mus musculus [4]) | Activity (Mus musculus [5]) | Activity (Felis catus [6]) | Activity (Felis catus [7]) | Activity (Mus musculus [8]) | Activity (Mus musculus [9]) |
| --- | --- | --- | --- | --- | --- | --- | --- | --- | --- | --- |
| O=C(O)/C=C\C(=O)O.c1cc2ccc1CCCCCCNCC2 | Non-toxic | Toxic | inactive | – | – | – | – | – | – | – |
| CCCCc1ccc(CCCNC)cc1.Cl | Non-toxic | – | – | Active | Toxic | – | – | – | – | – |
| CCCCCc1ccc(CCNC)cc1.O=C(O)/C=C\C(=O)O | Non-toxic | – | – | inactive | – | Toxic | – | – | – | – |
| Cl.c1cc2ccc1CCCCCNCCC2 | Non-toxic | – | Active | – | – | – | Non-toxic | Non-toxic | Non-toxic | Active |

Source: ChEMBL document CHEMBL3271958, “Azaparacyclophanes. A novel class of conformationally rigid analogs of phenylethylamine and phenylpropylamine” (J Med Chem, 1976)
